Among the data in ChEMBL document CHEMBL1128335, “Design and synthesis of piperidine-3-carboxamides as human platelet aggregation inhibitors” (J Med Chem, 1995) are IC50, logP and inhibition values, retold here.

Series [1] is filed under the species Homo sapiens. As to the kind of experiment: Inhibitory activity against human platelet aggregation. It counts as functional. The gist of the method:
(§1)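 Human citrated PRP (blood:3.2% citrate 8:1; 120g, 15 min, 23 °C), count adjusted to 250 000–300 000/mm^3 with autologous PPP, gassed with 5% CO2/95% air, held at 37 °C. Test compound incubated 4 min. Aggregation triggered with each donor's minimal ADP concentration giving full biphasic response. Light transmission recorded 5.5 min. IC50 from regression of % inhibition on log molar concentration; mean ± SE, 4–6 determinations.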

Series [2] in a line: Partition coefficient (logP). It counts as physicochemical. As to conditions: octanol/water; call rule not given here.
The species entered for series [3] is Homo sapiens. Briefly: Inhibitory activity against human platelet aggregation; Inactive. It is filed as functional. Put shortly: as §1
For series [4], the species on record is Homo sapiens. Briefly: Inhibitory activity against human platelet aggregation at 200 uM. It is filed as functional.

For orientation: IC50 means the concentration needed to halve the response being measured. For orientation: logP means the decadic logarithm of the partition coefficient of the neutral form, usually between octanol and water. Usually inhibition stands for the percentage by which the read-out fell short of the control. Higher therefore signals strong suppression.

With `CCN(CC)C(=S)C1CCCN(Cc2ccc(CN3CCCC(C(=S)N(CC)CC)C3)cc2)C1` (stereo not drawn), the half-maximal inhibitory concentration (IC50) in series [1] (Homo sapiens, read-out: IC50) was found to be 51.6 µM. Also, in series [2] (read-out: logP), the logP stood at 5.01.
For `CCOC(=O)C1CCCN(Cc2ccc(CN3CCCC(C(=O)OCC)C3)cc2)C1` (stereo not drawn) the same measures were 757 µM and 4.21.
For `O=C(O)C1CCCN(Cc2ccc(CN3CCCC(C(=O)O)C3)cc2)C1` (stereo not drawn) the same measures were over 500 µM and 2.45.
On the same counts, the results for `CCN(Cc1ccccc1)C(=O)C1CCCN(Cc2ccc(CN3CCCC(C(=O)N(CC)Cc4ccccc4)C3)cc2)C1` (stereo not drawn) are 37.7 µM and 5.76.
For `COc1cc(CNC(=O)C2CCCN(Cc3ccc(CN4CCCC(C(=O)NCc5cc(OC)c(OC)c(OC)c5)C4)cc3)C2)cc(OC)c1OC` (stereo not drawn), the IC50 in series [1] (Homo sapiens, read-out: IC50) is 134 µM. The lipophilicity (logP) in series [2] (read-out: logP) worked out at 4.06.
On the same counts, the results for `CCN(CC)C(=O)C1CCCN(Cc2ccccc2-c2ccccc2CN2CCCC(C(=O)N(CC)CC)C2)C1` (stereo not drawn) are 354 µM and 5.43.
On the same counts, the results for `CCN(CC)C(=O)C1CCCN(Cc2ccc(-c3ccc(CN4CCCC(C(=O)N(CC)CC)C4)cc3)cc2)C1` (stereo not drawn) are 478 µM and 5.43.
On the same counts, the results for `CCN(CC)C(=O)C1CCCN(CC2CCC(CN3CCCC(C(=O)N(CC)CC)C3)CC2)C1` (stereo not drawn) are over 1000 µM and 4.57.
As for `CCCCN(CC)C(=O)C1CCCN(Cc2ccc(CN3CCCC(C(=O)N(CC)CCCC)C3)cc2)C1` (stereo not drawn), the IC50 in series [1] (Homo sapiens, read-out: IC50) turned out to be 18.4 µM. The lipophilicity (logP) in series [2] (read-out: logP) amounted to 5.55.
For `CC1CCCN(Cc2ccc(CN3CCCC(C)C3)cc2)C1` (stereo not drawn) the same measures were over 500 µM and 4.6.
Regarding `CCCN(CCC)C(=O)C1CCCN(Cc2ccc(CN3CCCC(C(=O)N(CCC)CCC)C3)cc2)C1` (stereo not drawn), in series [1] (Homo sapiens, read-out: IC50), the IC50 was 39.3 µM. In addition, in series [2] (read-out: logP), the log partition coefficient (logP) stood at 5.55.
With `CCN(CC)C(=O)C1CCCN(CCCCCCCCCCN2CCCC(C(=O)N(CC)CC)C2)C1` (stereo not drawn), the half-inhibitory concentration (IC50) in series [1] (Homo sapiens, read-out: IC50) was 207 µM. For the same compound, the lipophilicity (logP) in series [2] (read-out: logP) amounted to 5.92.
On the same counts, the results for `CCN(CC)C(=O)C1CCCN(CCCCCCCCN2CCCC(C(=O)N(CC)CC)C2)C1` (stereo not drawn) are 214 µM and 4.89.
On the same counts, the results for `O=C(C1CCCN(Cc2ccc(CN3CCCC(C(=O)N(Cc4ccccc4)Cc4ccccc4)C3)cc2)C1)N(Cc1ccccc1)Cc1ccccc1` (stereo not drawn) are 303 µM and 8.03.
For `CCCCCCN(C)C(=O)C1CCCN(Cc2ccc(CN3CCCC(C(=O)N(C)CCCCCC)C3)cc2)C1` (stereo not drawn) the same measures were 48.8 µM and 6.59.
`CC(C)N(C)C(=O)C1CCCN(Cc2ccc(CN3CCCC(C(=O)N(C)C(C)C)C3)cc2)C1` (stereo not drawn): the IC50 in series [1] (Homo sapiens, read-out: IC50) turned out to be 144 µM. Further, the logP in series [2] (read-out: logP) was determined as 3.48.
On the same counts, the results for `CCCN(C)C(=O)C1CCCN(Cc2ccc(CN3CCCC(C(=O)N(C)CCC)C3)cc2)C1` (stereo not drawn) are 34.6 µM and 3.48.
For `CC(C)N(C(=O)C1CCCN(Cc2ccc(CN3CCCC(C(=O)N(C(C)C)C(C)C)C3)cc2)C1)C(C)C` (stereo not drawn) the same measures were 58.8 µM and 5.55.
Turning to `CCN(CC)C(=O)C1CCCN(CCCCCCCCCCCCN2CCCC(C(=O)N(CC)CC)C2)C1` (stereo not drawn), the IC50 in series [1] (Homo sapiens, read-out: IC50) turned out to be 85.3 µM. The logP in series [2] (read-out: logP) turned out to be 6.96.
On the same counts, the results for `O=C(NCc1ccccc1)C1CCCN(Cc2ccc(CN3CCCC(C(=O)NCc4ccccc4)C3)cc2)C1` (stereo not drawn) are 53.6 µM and 4.18.
For `c1cc(CN2CCCCC2)ccc1CN1CCCCC1` the same measures were 8460 µM and 3.57.
On to `CCCCCCCCCCN1CCCC(C(=O)N2CCN(C(=O)C3CCCN(CCCCCCCCCC)C3)C(C)C2)C1` (stereo not drawn), for which the IC50 in series [1] (Homo sapiens, read-out: IC50) was 20.9 µM. Further, in series [2], the log partition coefficient (logP) worked out at 9.58.
On the same counts, the results for `CCCCCCCCCCN1CCCC(C(=O)N2CCC(C3CCN(C(=O)C4CCCN(CCCCCCCCCC)C4)CC3)CC2)C1` (stereo not drawn) are 25.9 µM and 11.322.
With `CCCCCCCCCCN1CCCC(C(=O)N2CCN(C(=O)C3CCCN(CCCCCCCCCC)C3)CC2)C1` (stereo not drawn), the half-inhibitory concentration (IC50) in series [1] (Homo sapiens, read-out: IC50) was found to be 16 µM. For the same compound, in series [2], the log partition coefficient (logP) is given as 9.06.
For `O=C(C1CCCN(Cc2ccc(CN3CCCC(C(=O)N4CCSCC4)C3)cc2)C1)N1CCSCC1` (stereo not drawn), in series [1] (Homo sapiens, read-out: IC50), the IC50 stood at 311 µM. Further, the lipophilicity (logP) in series [2] (read-out: logP) was found to be 2.89.
In the case of `CC(O)C1CCCN(Cc2ccc(CN3CCCC(C(C)O)C3)cc2)C1` (stereo not drawn), the IC50 in series [1] (Homo sapiens, read-out: IC50) was 589 µM. Also, the lipophilicity (logP) in series [2] (read-out: logP) is 2.3.
On to `CCCCCCCCCCN1CCCC(C(=O)N2CC(C)N(C(=O)C3CCCN(CCCCCCCCCC)C3)CC2C)C1` (stereo not drawn), for which the concentration for half-maximal inhibition (IC50) in series [1] (Homo sapiens, read-out: IC50) is 23.8 µM. This compound also displayed a log partition coefficient (logP) in series [2] of 10.096.
Regarding `O=C(C1CCCN(Cc2ccc(CN3CCCC(C(=O)N4CCCC4)C3)cc2)C1)N1CCCC1` (stereo not drawn), in series [1] (Homo sapiens, read-out: IC50), the IC50 was determined as 32.7 µM. Moreover, the log partition coefficient (logP) in series [2] (read-out: logP) is 2.75.
`CCN(CC)C(=O)C1CCCN(Cc2ccccc2Cl)C1` (stereo not drawn): in series [1] (Homo sapiens, read-out: IC50), the concentration for half-maximal inhibition (IC50) amounted to 2810 µM. The logP in series [2] (read-out: logP) was found to be 3.49.
On the same counts, the results for `CCN(CC)C(=O)C1CCCN(Cc2ccccc2)C1` (stereo not drawn) are 7400 µM and 2.75.
Turning to `CCN(CC)C(=O)C1CCCN(Cc2ccc(Cl)cc2)C1` (stereo not drawn), the IC50 in series [1] (Homo sapiens, read-out: IC50) turned out to be 217 µM. Besides, the log partition coefficient (logP) in series [2] (read-out: logP) came out at 3.49.
On the same counts, the results for `CCN(CC)C(=O)C1CCCN(CN2CC2)C1` (stereo not drawn) are 3250 µM and 2.43.
Regarding `CCCCCCCCCCN1CCCC(C(=O)N(CC)CC)C1` (stereo not drawn), the IC50 in series [1] (Homo sapiens, read-out: IC50) turned out to be 242 µM. Besides, the logP in series [2] (read-out: logP) was 5.76.
Take `CCCCCCCCCCN1CCCC(NC(=O)C2CCCN(CCCCCCCCCC)C2)C1` (stereo not drawn): the IC50 result in series [3] is on record as “Not Active”. Moreover, the logP in series [2] is on record as 9.96.
Turning to `CCN(CC)C(=O)C1CCCN(Cc2cccc(Cl)c2)C1` (stereo not drawn), the IC50 in series [1] (Homo sapiens, read-out: IC50) came out at 1650 µM. In addition, the logP in series [2] (read-out: logP) worked out at 3.49.
Turning to `Br.Br.CCN(CC)C(=O)C1CC(C(=O)N(CC)CC)CN(Cc2ccc(CN3CC(C(=O)N(CC)CC)CC(C(=O)N(CC)CC)C3)cc2)C1` (stereo not drawn), the IC50 entry in series [3] is reported as “Not Active”. In series [2] (read-out: logP), the logP was 3.39.
For the compound `O=C(C1CCCN(Cc2ccc(CN3CCCC(C(=O)N4CCCCC4)C3)cc2)C1)N1CCCCC1` (stereo not drawn), the half-maximal inhibitory concentration (IC50) in series [1] (Homo sapiens, read-out: IC50) amounted to 28.9 µM. In series [2] (read-out: logP), the logP was 3.79.
On the same counts, the results for `O=C(C1CCCN(Cc2ccc(CN3CCCC(C(=O)N4CCC(Cc5ccccc5)CC4)C3)cc2)C1)N1CCC(Cc2ccccc2)CC1` (stereo not drawn) are 277 µM and 8.14.
In the case of `Br.CCN(CC)C(=O)C1CCCN(Cc2ccc(C(C)(C)C)cc2)C1` (stereo not drawn), in series [1], the concentration for half-maximal inhibition (IC50) entry was “Not Active”. The compound further gave an inhibition at 200 µM in series [4] of 2%. The lipophilicity (logP) in series [2] (read-out: logP) was determined as 4.83.
As to `CCCCCCCCCCN1CCCC(C(=S)N(CC)CC)C1` (stereo not drawn), in series [1] (Homo sapiens, read-out: IC50), the half-inhibitory concentration (IC50) amounted to 358 µM. Also, the logP in series [2] (read-out: logP) worked out at 6.53.
Take `CC(=O)NCC1CCCN(Cc2ccc(CN3CCCC(CNC(C)=O)C3)cc2)C1` (stereo not drawn): the logP in series [2] (read-out: logP) turned out to be 0.74.
In the case of `CCCCCN1CCCC(C(=O)N2CCCN(C(=O)C3CCCN(CCCCC)C3)CC2)C1` (stereo not drawn), the 50% inhibitory concentration (IC50) in series [1] (Homo sapiens, read-out: IC50) turned out to be 84.6 µM. Moreover, in series [2] (read-out: logP), the lipophilicity (logP) worked out at 4.63.
On the same counts, the results for `O=C(C1CCCN(Cc2ccc(CN3CCCC(C(=O)N4CCOCC4)C3)cc2)C1)N1CCOCC1` (stereo not drawn) are 1650 µM and 0.74.
Consider `CCCCCCCCCCN1CCCC(C(=O)N2CC(C)N(C(=O)C3CCCN(CCCCCCCCCC)C3)C(C)C2)C1` (stereo not drawn), for which, in series [1] (Homo sapiens, read-out: IC50), the IC50 came to 22.9 µM. Besides, the logP in series [2] is reported as 10.096.
